This note sets out measurements from ChEMBL document CHEMBL5154945, “Discovery and Optimization of Pyrrolopyrimidine Derivatives as Selective Disruptors of the Perinucleolar Compartment, a Marker of Tumor Progression toward Metastasis” (J Med Chem, 2022).

In general, solubility (kinetic) refers to the concentration staying in solution when a stock, usually in DMSO, is diluted into the medium. As usually defined, the half-life is how long it takes for the measured level to halve. As a reminder, the Papp is a coefficient for how fast a substance crosses the barrier. Low readings indicate poor permeation, high ones ready permeation.

The nature of data set [1]: Kinetic solubility of compound.
Data set [2] can be described thus: Microsomal stability in CD1 mouse liver microsomes assessed as half life measured upto 60 mins in presence of NADPH by LC-MS analysis. The following applies: for t1/2: mouse, microsomes, 1 h; for half-life at 1 h: CD1, mouse, liver microsomes. On the technique in general: Microsomes from liver hold many membrane-bound enzymes, among them those of drug oxidation.

A further data set has as its system PC-3M. Briefly: Anticancer activity in human PC-3M cells expressing PTB/GFP fusion protein assessed as perinucleolar compartment disassembly and measured after 24 hrs by Hoechst 33342 staining based microscopic method. Type of data set: functional, cell-based. A digest of the protocol: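 Imaged by high-content microscopy. Nuclei with PNC spots ≥3 and >0 scored positive. PNC prevalence % = PNC-positive nuclei/total nuclei ×100, normalized to DMSO (0% activity) and 0% PNC (−100%). IC50 from concentration-response.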

A short description of data set [3]: Permeability of the compound at pH 7.4 incubated for 30 mins by UV plate reader based PAMPA assay. As to conditions: for permeability: pampa, pH 7.4, 0.5 h.
Another data set in a line: in vitro. The following applies: human, PC-3M cells expressing PTB/GFP fusion protein.
Data set [4] can be described thus: Cytotoxicity against human PC-3M cells expressing PTB/GFP fusion protein assessed as reduction in ATP level and measured after 24 to 48 hrs by ATPlite luminescence assay. Type of data set: toxicity, cell-based. A general note: ATP-based viability assays read luminescence as a measure of living cells.

Several values for one entry are separate records, joined by “and”; a condition that tells them apart may be missing. Equal values may be shown once. Where only a bound is given, the exact number is not on record here.

For the molecule `N=c1c2c(-c3ccccc3)c(-c3ccccc3)n(Cc3ccccc3)c2ncn1C1CCC(=O)CC1`, the kinetic solubility in data set [1] was 75 µM and 36 µg/mL. The t1/2 in data set [2] amounted to 38.2 min. In addition, in the data set on PC-3M (read-out: pIC50 (converted)), the IC50 is 0.302 µM. In addition, the permeability in data set [3] is > 1000 10^-6 cm/s.

Consider `N=c1c2c(-c3ccccc3)c(-c3ccccc3)n(Cc3ccccc3)c2ncn1C1CCOCC1`, for which the solubility (kinetic) in data set [1] was 18 µM and 8.3 µg/mL. Also, in data set [2], the t1/2 is 29.6 min. Also, the IC50 was 0.32 µM in the data set with PC-3M (read-out: IC50) and 0.316 µM in the data set on PC-3M (read-out: pIC50 (converted)). For the same molecule, the permeability in data set [3] is > 1000 10^-6 cm/s.

Turning to `N=c1c2c(-c3ccccc3)c(-c3ccccc3)n(CCc3ccccc3)c2ncn1[C@H]1CC[C@H](O)CC1`, the kinetic solubility in data set [1] was > 132 µM and > 65 µg/mL. In addition, the half-life at 1 h in data set [2] turned out to be 120 min. The IC50 with PC-3M (read-out: pIC50 (converted)) is 0.339 µM. Also, the permeability in data set [3] is > 1000 10^-6 cm/s.

Consider `CC[C@@]1(O)C(=O)OCc2c1cc1n(c2=O)Cc2cc3ccccc3nc2-1` [CAMPTOTHECIN], for which the selectivity ratio in “in vitro” was 2.5. The IC50 was determined as 0.19 µM in the data set with PC-3M (read-out: IC50) and 0.48 µM in data set [4].

Regarding `COc1cccc2c1C(=O)c1c(O)c3c(c(O)c1C2=O)C[C@@](O)(C(=O)CO)C[C@@H]3O[C@H]1C[C@H](N)[C@H](O)[C@H](C)O1` [DOXORUBICIN], the IC50 in the data set with PC-3M (read-out: IC50) worked out at 0.86 µM; in data set [4], 0.66 µM.

As to `N=c1c2c(-c3ccccc3)c(-c3ccccc3)n(Cc3ccc(S(N)(=O)=O)cc3)c2ncn1C1CCOCC1`, in data set [2], the t1/2 was 70 min. Further, in the data set with PC-3M (read-out: pIC50 (converted)), the IC50 is 1.17 µM. Moreover, the Papp at 0.5 h in data set [3] (PAMPA, pH 7.4) was over 1000 ×10⁻⁶ cm/s.

As to `N=c1c2c(-c3ccccc3)c(-c3ccccc3)n(Cc3ccccc3)c2ncn1[C@H](CO)Cc1ccccc1`, the t1/2 in data set [2] was found to be 5.5 min. For the same molecule, the IC50 in the data set with PC-3M (read-out: IC50) is over 20 µM. The permeability in data set [3] was < 1 10^-6 cm/s.

On to `COc1ccc(CCn2cnc3c(c(-c4ccccc4)cn3Cc3ccccc3)c2=N)cc1OC`, for which, in data set [2], the t1/2 is given as 2.9 min. For the same molecule, in the data set on PC-3M (read-out: IC50), the IC50 is over 20 µM. In data set [3], the permeability is reported as > 1000 10^-6 cm/s.

Turning to `Cc1c(C)n(Cc2ccccc2)c2ncn(CCCO)c(=N)c12`, in data set [2], the half-life at 1 h is 120 min. Further, in the data set on PC-3M (read-out: IC50), the IC50 was over 20 µM. Also, the permeability in data set [3] is 609.3 10^-6 cm/s.

For `N=c1c2c(-c3ccccc3)c(-c3ccccc3)n(CCc3ccccc3)c2ncn1CC1CCOCC1`, in data set [2], the t1/2 was found to be 7.3 min. For the same molecule, the IC50 in the data set with PC-3M (read-out: IC50) turned out to be 10 µM. The permeability in data set [3] was 1229.2 10^-6 cm/s.

With `N=c1c2c(-c3ccccc3)c(-c3ccccc3)n(Cc3ccc(OC(F)(F)F)cc3)c2ncn1[C@H]1CC[C@H](O)CC1`, the half-life at 1 h in data set [2] was determined as 120 min. In the data set on PC-3M (read-out: pIC50 (converted)), the IC50 is 0.631 µM. The permeability in data set [3] is on record as 1246.89 10^-6 cm/s.

In the case of `COCCn1cnc2c(c(-c3ccccc3)c(-c3ccccc3)n2Cc2ccccc2)c1=N`, the t1/2 in data set [2] was found to be 9.5 min. In the data set with PC-3M (read-out: pIC50 (converted)), the IC50 is 9.33 µM. In data set [3], the permeability is > 1000 10^-6 cm/s.

Regarding `N=c1c2c(-c3ccccc3)c(-c3ccccc3)n(Cc3ccccc3)c2ncn1CCCCO`, in data set [2], the t1/2 was 7.7 min. Further, the IC50 in the data set on PC-3M (read-out: pIC50 (converted)) was 4.27 µM. In addition, the permeability in data set [3] is on record as > 1000 10^-6 cm/s.
